Test results from ChEMBL document CHEMBL3297646, “Structure-activity relationship study of non-steroidal NPC1L1 ligands identified through cell-based assay using pharmacological chaperone effect as a readout” (Bioorg Med Chem, 2014).
The source made the active and inactive calls. The calls are words filed in the database; no cut-off is given here.

Tests used:
[1] = target: T1, NPC1-like intracellular cholesterol transporter 1 (Homo sapiens) (UniProt Q9UHC9); test: Binding affinity to human GFP-tagged NPC1L1 L1072T/L1168I mutant expressed in HEK293 cells assessed as localization to plasma membrane at 30 uM after 24 hrs by fluorescence microscopic analysis; assay type: cell-based
T1 sequence (whole entry): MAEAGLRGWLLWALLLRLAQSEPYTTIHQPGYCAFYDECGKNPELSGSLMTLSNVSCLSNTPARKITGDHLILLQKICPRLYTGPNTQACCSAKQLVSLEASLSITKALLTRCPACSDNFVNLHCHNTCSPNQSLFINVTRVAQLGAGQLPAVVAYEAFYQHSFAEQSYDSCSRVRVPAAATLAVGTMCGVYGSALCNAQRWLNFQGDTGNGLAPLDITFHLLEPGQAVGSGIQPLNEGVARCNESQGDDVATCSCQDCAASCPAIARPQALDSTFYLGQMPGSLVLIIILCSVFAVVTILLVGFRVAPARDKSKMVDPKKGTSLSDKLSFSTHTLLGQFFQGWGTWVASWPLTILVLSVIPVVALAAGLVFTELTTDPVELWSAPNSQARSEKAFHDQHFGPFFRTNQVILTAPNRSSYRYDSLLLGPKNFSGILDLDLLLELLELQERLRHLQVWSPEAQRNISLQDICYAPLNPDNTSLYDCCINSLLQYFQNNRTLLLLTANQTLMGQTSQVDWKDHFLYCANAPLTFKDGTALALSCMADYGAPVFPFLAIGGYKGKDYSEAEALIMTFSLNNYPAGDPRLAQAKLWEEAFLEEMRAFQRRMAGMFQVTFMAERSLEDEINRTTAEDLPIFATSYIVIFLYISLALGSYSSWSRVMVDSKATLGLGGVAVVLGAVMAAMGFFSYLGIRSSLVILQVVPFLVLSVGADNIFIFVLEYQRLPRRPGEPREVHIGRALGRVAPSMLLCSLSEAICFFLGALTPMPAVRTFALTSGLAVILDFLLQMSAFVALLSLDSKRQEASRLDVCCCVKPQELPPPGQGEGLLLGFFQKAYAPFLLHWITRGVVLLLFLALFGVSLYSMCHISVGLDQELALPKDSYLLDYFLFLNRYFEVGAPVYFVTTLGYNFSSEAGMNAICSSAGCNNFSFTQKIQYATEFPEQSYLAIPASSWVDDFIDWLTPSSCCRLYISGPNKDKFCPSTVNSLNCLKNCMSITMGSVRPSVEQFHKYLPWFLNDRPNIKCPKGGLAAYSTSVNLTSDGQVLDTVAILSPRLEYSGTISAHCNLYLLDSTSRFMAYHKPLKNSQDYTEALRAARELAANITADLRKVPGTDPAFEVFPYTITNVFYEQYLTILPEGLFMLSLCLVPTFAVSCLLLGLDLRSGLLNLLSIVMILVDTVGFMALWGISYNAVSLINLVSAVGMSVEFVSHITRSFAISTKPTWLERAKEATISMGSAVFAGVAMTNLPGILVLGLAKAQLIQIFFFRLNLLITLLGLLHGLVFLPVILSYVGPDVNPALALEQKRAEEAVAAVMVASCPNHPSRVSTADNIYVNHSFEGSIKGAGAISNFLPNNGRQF
In short: (§1)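 HEK293 cells stably expressing EGFP-tagged NPC1L1 L1072T/L1168I were plated on poly-D-lysine-coated glass-bottomed wells (20 µg/mL in PBS) and grown 24 h. They were then exposed to compound at 10 or 30 µM (0.1% final DMSO) and fixed in 3.7% formaldehyde-PBS. Read-out was % of EGFP signal localized to the plasma membrane.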

[2] = target: T1, NPC1-like intracellular cholesterol transporter 1 (Homo sapiens); test: Binding affinity to human GFP-tagged NPC1L1 L1072T/L1168I mutant expressed in HEK293 cells assessed as localization to plasma membrane at 10 uM after 24 hrs by fluorescence microscopic analysis; assay type: cell-based; in short: as §1
[3] = target: Liver X receptor (Homo sapiens) (UniProt Q13133+P55055); test: Activation of LXR (unknown origin) expressed in HEK293 cells at 30 uM after 16 hrs by luciferase reporter gene assay; assay type: cell-based
[4] = target: T1, NPC1-like intracellular cholesterol transporter 1 (Homo sapiens); test: Binding affinity to human EGFP-tagged NTD-deleted NPC1L1 L1072T/L1168I mutant expressed in HEK293 cells assessed as localization to plasma membrane after 24 hrs by fluorescence microscopic analysis; assay type: cell-based
In short: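 Stable HEK293 lines expressing NTD-deleted NPC1L1 L1072T/L1168I-EGFP were grown 24 h on poly-D-lysine-coated glass-bottomed wells and treated with compound (0.1% final DMSO). Cells were fixed in 3.7% formaldehyde-PBS with Hoechst-33342 nuclear counterstain. NPC1L1-GFP localization was examined by fluorescence imaging.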

[5] = target: T1, NPC1-like intracellular cholesterol transporter 1 (Homo sapiens); test: Binding affinity to human EGFP-tagged full-length NPC1L1 L1072T/L1168I mutant expressed in HEK293 cells assessed as protein stabilization after 24 hrs by fluorescence assay; assay type: cell-based
In short: (§2)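 Steady-state levels of full-length or NTD-deleted NPC1L1 L1072T/L1168I-GFP were measured in stably expressing HEK293 cells treated with compound at 1–30 µM or vehicle. GFP fluorescence in cell lysates was normalized to total protein by bicinchoninic acid assay. Values are expressed as % of vehicle-treated cells.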

[6] = target: T1, NPC1-like intracellular cholesterol transporter 1 (Homo sapiens); test: Binding affinity to human EGFP-tagged NTD-deleted NPC1L1 L1072T/L1168I mutant expressed in HEK293 cells assessed as protein stabilization after 24 hrs by fluorescence assay; assay type: cell-based; in short: as §2
[7] = species on record: Homo sapiens; test: Selectivity for human GFP-tagged NPC1L1 L1072T/L1168I mutant over LXR (unknown origin)
[8] = tested on: HEK293; test: Cytotoxicity against HEK293 cells transfected with human GFP-tagged NPC1L1 L1072T/L1168I mutant at 30 uM; assay type: cell-based; conditions: hek293, 30 µM

Row | SMILES | Activity [1] | Activity [2] | other results
1 | CCCCn1c(=O)c2ccccc2c2cc(C(=O)N(CCC)CCC)ccc21 | 50% | 14% | –
2 | CCCCn1c(=O)c2c(c3cc(C(=O)N(CC)C4CC4)ccc31)CCCCC2 | 45% | 8% | Activity [3]: inactive; Activity [4]: Active; Activity [5]: Active; Activity [6]: Active; Selectivity ratio [7]: 2
3 | CCCCn1c(=O)c2ccccc2c2cc(C(N)=O)ccc21 | 0% | – | –
4 | CCCCN(CCCC)C(=O)c1ccc2c(c1)c1ccccc1c(=O)n2CCCC | – | 18% | Activity [8]: Toxic
5 | CCCCn1c(=O)c2ccccc2c2cc(C(=O)NC(C)C)ccc21 | 49% | 0% | –
6 | CCCCN1C(=O)c2ccccc2Oc2cc(C(=O)N(CC)CC)ccc21 | 3% | – | –
7 | CCN(C(=O)c1ccc2c(c1)c1c(c(=O)n2Cc2ccccc2)CCCCC1)C1CC1 | 14% | 0% | –
8 | CCCCn1c(=O)c2c(c3cc(C(=O)N(CC)CC)ccc31)CCCCCC2 | 44% | 5% | –
9 | CCCCn1c(=O)c2c(c3cc(C(N)=O)ccc31)CCCCC2 | 0% | – | –
10 | CCN(C(=O)c1ccc2[nH]c(=O)c3c(c2c1)CCCCC3)C1CC1 | 0% | – | Activity [5]: Active; Activity [6]: Active
11 | CCCCNC(=O)c1ccc2c(c1)c1c(c(=O)n2CCCC)CCCCC1 | 18% | 0% | –
12 | CCCCn1c(=O)c2ccccc2c2cc(C(=O)N(CC)CC)ccc21 | 45% | 1% | –
13 | CCN(C(=O)c1ccc2c(c1)c1c(c(=O)n2C)CCCCC1)C1CC1 | 0% | – | –
14 | CCN(CC)C(=O)c1ccc2c(c1)c1ccccc1c(=O)n2Cc1ccccc1 | 0% | – | –
15 | CCCCn1c(=O)c2ccccc2c2cc(C(=O)NC3CC3)ccc21 | 55% | 14% | –
16 | CCCCn1c(=O)c2c(c3cc(C(=O)NC4CCCCC4)ccc31)CCCCC2 | 5% | 2% | –
17 | CCN(C(=O)c1ccc2c(c1)c1c(c(=O)n2CCO)CCCCC1)C1CC1 | 0% | – | –
18 | CCCCCCn1c(=O)c2c(c3cc(C(=O)N(CC)C4CC4)ccc31)CCCCC2 | – | 1% | Activity [8]: Toxic
19 | CCCCn1c(=O)c2ccccc2c2cc(C(=O)N(C)C)ccc21 | 4% | – | –

Row | SMILES | Activity [1] | Activity [2] | other results
20 | CCCCn1c(=O)c2c(c3cc(C(=O)NC)ccc31)CCCCC2 | 23% | 0% | –
21 | CCCCn1c(=O)c2c(c3cc(C(=O)NCC)ccc31)CCCCC2 | 28% | 0% | –
22 | CCCCn1c(=O)c2c(c3cc(C(=O)NCCO)ccc31)CCCCC2 | 0% | – | –
23 | CCCCn1c(=O)c2c(c3cc(C(=O)NC(C)(C)C)ccc31)CCCCC2 | 1% | – | –
24 | CCCCn1c(=O)c2ccccc2c2cc(C(=O)NC)ccc21 | 24% | 1% | –
25 | CCCCn1c(=O)c2c(c3cc(C(=O)N(C)C)ccc31)CCCCC2 | 2% | – | –
26 | CCCCn1c(=O)c2ccccc2c2cc(C(=O)N3CCOCC3)ccc21 | 0% | – | –
27 | CCCCn1c(=O)c2ccccc2c2cc(C(=O)NC(C)(C)C)ccc21 | 41% | 11% | –
28 | CCN(CC)C(=O)c1ccc2c(c1)c1ccccc1c(=O)n2CC | 4% | – | –
29 | CCN(CC)C(=O)c1ccc2c(c1)c1ccccc1c(=O)n2CCCC(=O)O | 0% | – | –
30 | CCCCCn1c(=O)c2c(c3cc(C(=O)N(CC)C4CC4)ccc31)CCCCC2 | 35% | 3% | –
31 | CCN(CC)C(=O)c1ccc2c(c1)c1ccccc1c(=O)n2CC(=O)O | 0% | – | –
32 | CCCCn1c(=O)c2ccccc2c2cc(C(=O)N3CCCCC3)ccc21 | 47% | 0% | –
33 | CCCCn1c(=O)c2c(c3cc(C(=O)NC4CC4)ccc31)CCCCC2 | 49% | 3% | –
34 | CCN(CC)C(=O)c1ccc2c(c1)c1ccccc1c(=O)n2Cc1ccc(OC)cc1 | 18% | 0% | –
35 | CCN(C(=O)c1ccc2c(c1)c1c(c(=O)n2CC)CCCCC1)C1CC1 | 7% | – | Activity [5]: Active; Activity [6]: Active
36 | CCCCN1C(=O)CCc2cc(C(=O)N(CC)CC)ccc21 | 1% | – | –
37 | CCN(CC)C(=O)c1ccc2c(c1)c1ccccc1c(=O)n2CCCC(=O)N(C)C | 0% | – | –
38 | CCN(CC)C(=O)c1ccc2c(c1)c1ccccc1c(=O)n2CC(=O)N(C)C | 0% | – | –

Row | SMILES | Activity [1] | Activity [2] | other results
39 | CCN(C(=O)c1ccc2c(c1)c1c(c(=O)n2CCOC)CCCCC1)C1CC1 | 0% | – | –
40 | CCCCn1c(=O)c2c(c3cc(C(=O)N(CC)CC)ccc31)CCC2 | 15% | 1% | –
41 | CCN(CC)C(=O)c1ccc2[nH]c(=O)c3ccccc3c2c1 | 0% | – | –
42 | CCCC(=O)N1CC2=C(CCCC2)c2cc(C(=O)N(CC)CC)ccc21 | 1% | – | –
43 | CCN(CC)C(=O)c1ccc2c(c1)c1ccccc1c(=O)n2C | 0% | – | –
44 | CCCCn1c(=O)c2ccccc2c2cc(C(=O)NC3CCCC3)ccc21 | 0% | – | –
45 | CCCCn1c(=O)c2c(c3cc(C(=O)Nc4ccccc4)ccc31)CCCCC2 | 0% | – | –
46 | CCCCn1c(=O)c2c(c3cc(C(=O)NCCC)ccc31)CCCCC2 | 36% | 0% | –
47 | CCCCn1c(=O)c2c(c3cc(C(=O)N(C)C4CC4)ccc31)CCCCC2 | 21% | 1% | –
48 | CCCCn1c(=O)c2c(c3cc(C(=O)NC4CCCC4)ccc31)CCCCC2 | 16% | 6% | –
49 | CCCCn1c(=O)c2c(c3cc(C(=O)N(CC)CC)ccc31)CCCCC2 | 42% | 14% | –
50 | CCCCn1c(=O)c2ccccc2c2cc(C(=O)NCc3ccccc3)ccc21 | 0% | – | –
51 | CCCCn1c(=O)c2c(c3cc(C(=O)N(CC)CC)ccc31)CCCC2 | 42% | 2% | –
52 | CCN(C(=O)c1ccc2c(c1)c1c(c(=O)n2C(C)C)CCCCC1)C1CC1 | – | 0% | Activity [8]: Toxic
53 | CCCCn1c(=O)c2ccccc2c2cc(C(=O)NC3CCCCC3)ccc21 | 11% | 3% | –
54 | CCCCn1c(=O)c2c(c3cc(C(=O)NC(C)C)ccc31)CCCCC2 | 25% | 0% | –
55 | CCCCn1c(=O)c2c(c3cc(C(=O)N4CCCC4)ccc31)CCCCC2 | 33% | 1% | –
56 | CCCn1c(=O)c2c(c3cc(C(=O)N(CC)C4CC4)ccc31)CCCCC2 | 39% | 0% | –
57 | CCCCn1c(=O)c2ccccc2c2cc(C(=O)N(CCO)CCO)ccc21 | 0% | – | –
